# From the M2OR odorant receptor database
# Molecular target: T1, OR52A1 (Homo sapiens) (UniProt Q9UKL2)
# T1 sequence (whole entry): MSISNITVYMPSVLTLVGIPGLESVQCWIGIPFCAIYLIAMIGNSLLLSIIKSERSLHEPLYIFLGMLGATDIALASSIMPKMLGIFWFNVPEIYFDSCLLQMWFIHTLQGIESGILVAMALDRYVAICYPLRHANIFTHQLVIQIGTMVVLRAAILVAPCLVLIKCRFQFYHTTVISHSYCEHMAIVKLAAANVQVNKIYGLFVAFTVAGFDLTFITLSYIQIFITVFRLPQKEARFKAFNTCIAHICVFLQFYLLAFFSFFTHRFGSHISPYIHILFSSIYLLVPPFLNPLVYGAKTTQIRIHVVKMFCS
# Settings: stereoisomer not certain
# In short: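 Transient luciferase assays in mammalian cell lines were common, though methods varied by source. The values come from published papers and their supplementary material, with extra details from the original authors when needed. Responsive refers to a measured signal the original authors judged statistically different from baseline, and non-responsive (inactive) to the remainder.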
# 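Further: active if original authors judged signal statistically different from baseline.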
compound,measurement,value
CCCCCCCCC(=O)O,odorant receptor agonist call,inactive
